Source: publication PMC2962933 (Biochemistry, 2010)
Like-named read-outs stand apart in the source and are kept apart here.

Experiments:
[1] = test system: TcK431A mutant of Tc-SAHH; experiment: cofactor content of isolated and reconstituted mutant enzyme; assay type: binding, Trypanosoma cruzi
Method in brief: (§1)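 Apo-enzyme preparation: mutants expressed in E. coli were precipitated three times with 80% (v/v) acid ammonium sulfate plus 2–5 mM DTT (pH 2.92, 3.12, then 7.2). Pellets were redissolved in 50 mM phosphate pH 7.2 with 1 mM EDTA. Apo protein (10 mg/mL) was incubated with 1 mM NAD+ or NADH for 12 h at 4 °C, then purified by Superdex 200 gel filtration.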

[2] = test system: TcY435A mutant of Tc-SAHH; experiment: as above; assay type: binding, Trypanosoma cruzi
Method in brief: as §1

[3] = target: T1, HsY430A mutant of Hs-SAHH (Homo sapiens, UniProt P23526, Y430A); experiment: cofactor content of isolated and reconstituted mutant enzyme; assay type: binding
T1 sequence (P23526 1-432 Y430A): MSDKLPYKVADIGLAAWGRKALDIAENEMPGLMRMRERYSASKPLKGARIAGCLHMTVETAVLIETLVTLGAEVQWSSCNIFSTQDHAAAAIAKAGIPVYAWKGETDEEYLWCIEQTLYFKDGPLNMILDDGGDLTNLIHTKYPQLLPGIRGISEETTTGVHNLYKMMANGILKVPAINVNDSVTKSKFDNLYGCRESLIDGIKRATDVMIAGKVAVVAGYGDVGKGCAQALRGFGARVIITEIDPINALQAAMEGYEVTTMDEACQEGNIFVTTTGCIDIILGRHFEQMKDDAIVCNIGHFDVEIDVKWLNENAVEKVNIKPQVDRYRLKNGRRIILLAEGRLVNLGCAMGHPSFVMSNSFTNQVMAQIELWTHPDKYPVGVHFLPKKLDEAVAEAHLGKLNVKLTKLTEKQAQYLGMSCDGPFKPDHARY

Hs-SAHH [4] = settings: 23 °C, pH 7.4, cited from earlier work
[5] = test system: TcY435A mutant of Tc-SAHH; experiment: dissociation of NAD^+; assay type: binding, Trypanosoma cruzi
[6] = target: T1, HsY430A mutant of Hs-SAHH; experiment: association kinetics of NAD^+ with apo-enzyme; assay type: binding
[7] = target: T1, HsY430A mutant of Hs-SAHH; experiment: dissociation of NAD^+; assay type: binding
Tc-SAHH [8] = settings: 23 °C, pH 7.4, cited from earlier work
[9] = target: TcY435A mutant of Tc-SAHH; experiment: association kinetics of NAD^+ with apo-enzyme; assay type: binding, Trypanosoma cruzi; settings: 23 °C, pH 7.4
Hs-SAHH [10] = settings: cited from earlier work
Tc-SAHH [11] = settings: cited from earlier work
[12] = target: K431A mutant of Trypanosoma cruzi S-adenosylhomocysteine hydrolase (TcK431A) (Trypanosoma cruzi); experiment: SEC
[13] = target: Y435A mutant of Trypanosoma cruzi S-adenosylhomocysteine hydrolase (TcY435A) (Trypanosoma cruzi); experiment: SEC
SEC = target: the molecule itself; experiment: SEC
[14] = enzyme as isolated from the expression system, fluorescence
[15] = binding to non-functional sites of apo-SAHH
[16] = read-out: Kf, binding to fully functional sites of holo-SAHH
[17] = read-out: Ko, binding to fully functional sites of apo-SAHH
[18] = Table 2 (23 °C, pH 7.4), value is 10^6 x koff
[19] = enzyme as isolated from the expression system, HPLC

For `NC(=O)C1=CN([C@@H]2O[C@H](COP(=O)(O)OP(=O)(O)OC[C@H]3O[C@@H](n4cnc5c(N)ncnc54)[C@H](O)[C@@H]3O)[C@@H](O)[C@H]2O)C=CC1` [NADH, β-nicotinamide adenine dinucleotide, reduced form], the “occupancy after reconstitution of apo-enzyme with NADH” value (from here on “occupancy … with NADH”) ([1]; attempted reconstitution) was “no detectable occupancy”, the “active-site occupancy by NADH” value [1, 14] was 1.30 ± 0.03% and the “occupancy … with NADH” value ([2]; attempted reconstitution) was “no detectable occupancy”. For the same molecule, the “active-site occupancy by NADH” value [2, 14] was 90 ± 1%, the “occupancy … with NADH” value ([3]; 1 mM NADH, 12 h, 4 °C, fluorescence) was 94 ± 1% and the “active-site occupancy by NADH” value [3, 14] was 86 ± 5%.

In the case of `NC(=O)C1=CN([C@@H]2O[C@H](COP(=O)(O)OP(=O)(O)OC[C@H]3O[C@@H](n4cnc5c(N)ncnc54)[C@H](O)[C@@H]3O)[C@@H](O)[C@H]2O)C=CC1` [NAD^+, β-nicotinamide adenine dinucleotide], the Ka (Hs-SAHH [4]; [15]) is listed as 19 ± 8 µM, the “Kd, koff/(ka/Ka)” value (Hs-SAHH [4]) is listed as 0.007 ± 0.003 µM and the “10^−3kon” value (Hs-SAHH [4]; value is 10^−3 x kon) is listed as 1.9 ± 0.04 M^−1s^−1. For the same molecule, the Kd (Hs-SAHH [4]; read-out: Kd, koff/kon) was 0.01 ± 0.002 µM, the Kd (Hs-SAHH [4]; [16]) was 1.4 ± 0.3 µM and the Kd (Hs-SAHH [4]; [17]) was 33 ± 4 µM. The koff ([5]; 24 °C, pH 7.4) was 2.8 ± 0.2 × 10^−2 s^−1, the “10^3koff” value ([5]; Table 2 (23 °C, pH 7.4), value is 10^3 x koff) was 28 ± 2 s^−1 and the “Kd, koff/(ka/Ka)” value ([6]; 23 °C, pH 7.4) was 0.75 ± 0.095 µM. For the same molecule, the Ka ([6]; 23 °C, pH 7.4, binding to non-functional sites of apo-SAHH) was 17 ± 2 µM, the “n (Hill coefficient for Ko)” value ([6]; 23 °C, pH 7.4, fast-binding sites) was 0.9 ± 0.1 and the “10^−3kon” value ([6]; 23 °C, pH 7.4, value is 10^−3 x kon) was 0.54 ± 0.04 M^−1s^−1. The “decrease of the on-rate, mutant vs wild type” value ([6]; HsY430A vs Hs-SAHH) was 4 fold, the Kd ([6]; read-out: Kd, koff/kon, 23 °C, pH 7.4) was 0.784 ± 0.064 µM and the Kd ([6]; read-out: Kf, 23 °C, pH 7.4, binding to fully functional sites of holo-SAHH) was 2 ± 0.3 µM. The Kd ([6]; read-out: Ko, 23 °C, pH 7.4, binding to fully functional sites of apo-SAHH) was 432 ± 93 µM, the koff ([7]; 30 °C, pH 7.4) was 4.2 ± 0.1 × 10^−4 s^−1 and the “10^6koff” value [7, 18] was 420 ± 10 s^−1. For the same molecule, the “occupancy after reconstitution of apo-enzyme with NAD^+” value ([1]; attempted reconstitution) was “no detectable occupancy”, the “occupancy after reconstitution of apo-enzyme with NAD^+” value ([2]; attempted reconstitution) was “no detectable occupancy” and the “active-site occupancy by NAD^+” value [2, 19] was 18 ± 1%. For the same molecule, the Ka (Tc-SAHH [8]; [15]) was 3.8 ± 0.6 µM, the “Kd, koff/(ka/Ka)” value (Tc-SAHH [8]) was 0.069 ± 0.018 µM and the “10^−3kon” value (Tc-SAHH [8]; value is 10^−3 x kon) was 0.68 ± 0.02 M^−1s^−1. For the same molecule, the Kd (Tc-SAHH [8]; read-out: Kd, koff/kon) was 0.161 ± 0.03 µM, the Kd (Tc-SAHH [8]; [16]) was 1.8 ± 0.4 µM and the Kd (Tc-SAHH [8]; [17]) was 38 ± 9 µM. The “active-site occupancy by NAD^+” value [3, 19] was 30 ± 5%, the “Kd, koff/(ka/Ka)” value [9] was 1000 ± 300 µM and the kon [9] was 18 ± 2 M⁻¹ s⁻¹. The ka/Ka ([9]; binding and transformation of apo-sites to holo-sites) was 29 ± 9 M⁻¹ s⁻¹, the Ka [9, 15] was 0.39 ± 0.04 mM and the ka ([9]; transformation of non-functional apo-sites to functional holo-sites) was 11 ± 0.4 s⁻¹. For the same molecule, the Kd ([9]; read-out: Kd, koff/kon) was 1600 ± 200 µM, the Kd [9, 16] was 200 ± 30 µM and the Kd [9, 17] was 2600 ± 1000 µM. For the same molecule, the koff (Hs-SAHH [10]; 30 °C, pH 7.4, wild-type enzyme) was 1.9 ± 0.3 × 10^−5 s^−1, the “10^6koff” value (Hs-SAHH [10]; [18]) was 19 ± 3 s^−1 and the koff (Tc-SAHH [11]; 24 °C, pH 7.4, wild-type enzyme) was 1.1 ± 0.2 × 10^−4 s^−1. For the same molecule, the “10^6koff” value (Tc-SAHH [11]; [18]) was 110 ± 20 s^−1.

“K431A mutant of Trypanosoma cruzi S-adenosylhomocysteine hydrolase (TcK431A) (enzyme)” gave a stoichiometry N [12] of 4.

Work on “Y435A mutant of Trypanosoma cruzi S-adenosylhomocysteine hydrolase (TcY435A) (enzyme)” yielded a stoichiometry N [13] of 4.

B1: Y430A mutant of human S-adenosylhomocysteine hydrolase (HsY430A) (enzyme)
chain: MSDKLPYKVADIGLAAWGRKALDIAENEMPGLMRMRERYSASKPLKGARIAGCLHMTVETAVLIETLVTLGAEVQWSSCNIFSTQDHAAAAIAKAGIPVYAWKGETDEEYLWCIEQTLYFKDGPLNMILDDGGDLTNLIHTKYPQLLPGIRGISEETTTGVHNLYKMMANGILKVPAINVNDSVTKSKFDNLYGCRESLIDGIKRATDVMIAGKVAVVAGYGDVGKGCAQALRGFGARVIITEIDPINALQAAMEGYEVTTMDEACQEGNIFVTTTGCIDIILGRHFEQMKDDAIVCNIGHFDVEIDVKWLNENAVEKVNIKPQVDRYRLKNGRRIILLAEGRLVNLGCAMGHPSFVMSNSFTNQVMAQIELWTHPDKYPVGVHFLPKKLDEAVAEAHLGKLNVKLTKLTEKQAQYLGMSCDGPFKPDHARY
For B1, the “stoichiometry N” value (SEC) was 4.
